As a reminder, the MIC is the least concentration at which growth counts as inhibited. The low end stands for a more susceptible organism, the high end for a less susceptible organism.

Structures are written as SMILES. ≈ marks a conversion by molar mass, not a printed value. Calls of active or inactive are those of the source. The rule behind the calls is not given here.

Experiment [1] relates to Staphylococcus. In words: Antibacterial activity against Staphylococcus MLS-16 MTCC 2940 at 20 ug/ml after 24 hrs by disk diffusion method. Conditions: MLS-16 MTCC 2940, 24 h, read-out: IZ. It counts as functional. (In general: In agar diffusion tests the substance spreads into inoculated agar from a disc or well.)
In experiment [2] the test system is Staphylococcus aureus. In words: Antibacterial activity against Staphylococcus aureus MTCC 96 after 24 hrs by agar dilution method. Conditions: MTCC 96, 24 h. It counts as functional. (In agar dilution the substance is mixed into plates at graded concentrations.)
Experiment [3] has as its system Bacillus subtilis. The experiment can be described thus: Antibacterial activity against Bacillus subtilis MTCC 121 after 24 hrs by agar dilution method. It counts as functional. Particulars: MTCC 121, 24 h.
Experiment [4] concerns Micrococcus luteus. The experiment can be described thus: Antibacterial activity against Micrococcus luteus MTCC 2470 at 20 ug/ml after 24 hrs by disk diffusion method. It counts as functional. Conditions: MTCC 2470, 24 h, read-out: IZ.
Experiment [5] concerns Micrococcus luteus. The experiment can be described thus: Antibacterial activity against Micrococcus luteus MTCC 2470 after 24 hrs by agar dilution method. It counts as functional. Conditions: MTCC 2470, 24 h.
Experiment [6] relates to Staphylococcus. In words: Antibacterial activity against Staphylococcus MLS-16 MTCC 2940 after 24 hrs by agar dilution method. It counts as functional. Particulars: MLS-16 MTCC 2940, 24 h.
The subject of experiment [7] is Pseudomonas aeruginosa. The experiment can be described thus: Antibacterial activity against Pseudomonas aeruginosa MTCC 2453 at 20 ug/ml after 24 hrs by disk diffusion method. It counts as functional. Particulars: MTCC 2453, 24 h, read-out: IZ.
Experiment [8] has as its system Staphylococcus aureus. In words: Antibacterial activity against Staphylococcus aureus MTCC 96 at 20 ug/ml after 24 hrs by disk diffusion method. Particulars: MTCC 96, 24 h, read-out: IZ. It counts as functional.
In experiment [9] the test system is Bacillus subtilis. The experiment can be described thus: Antibacterial activity against Bacillus subtilis MTCC 121 at 20 ug/ml after 24 hrs by disk diffusion method. It counts as functional. Conditions: MTCC 121, 24 h, read-out: IZ.
The subject of experiment [10] is Mycobacterium tuberculosis. In words: Antibacterial activity against Mycobacterium tuberculosis H37Rv at 32 ug/ml […] by agar dilution method. It counts as functional, organism-based.
Experiment [11] concerns Pseudomonas aeruginosa. In words: Antibacterial activity against Pseudomonas aeruginosa MTCC 2453 at 80 ug/ml after 24 hrs by agar dilution method. It counts as functional, organism-based.
A further experiment concerns Escherichia coli. In words: Antibacterial activity against Escherichia coli MTCC 739 at 80 ug/ml after 24 hrs by agar dilution method. It counts as functional, organism-based.
For experiment [12], the system named is Micrococcus luteus. In words: Antibacterial activity against Micrococcus luteus MTCC 2470 at 80 ug/ml after 24 hrs by agar dilution method. It counts as functional, organism-based.
The test system of experiment [13] is Candida albicans. In words: Antifungal activity against Candida albicans MTCC 3017 at 80 ug/ml after 48 hrs by agar dilution method. It counts as functional, organism-based. In a few lines:
(§1)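 Same disk/dilution format as the antibacterial assay, on potato dextrose agar (39 g/L). Compounds were from DMSO stock, loaded at 1 to 80 per disk, in triplicate. Plates were incubated at 28 ± 2 °C for 48 h. MIC was the lowest amount that arrested growth. Equivalent DMSO served as solvent control.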

In a further experiment the test system is Raoultella planticola. The experiment can be described thus: Antibacterial activity against Klebsiella planticola MTCC 530 at 80 ug/ml after 24 hrs by agar dilution method. It counts as functional, organism-based.
Experiment [14] has as its system Bacillus subtilis. In words: Antibacterial activity against Bacillus subtilis MTCC 121 at 80 ug/ml after 24 hrs by agar dilution method. It counts as functional, organism-based.
Experiment [15] concerns Pseudomonas aeruginosa. In words: Antibacterial activity against Pseudomonas aeruginosa MTCC 2453 after 24 hrs by agar dilution method. It counts as functional. Particulars: MTCC 2453, 24 h.
The test system of experiment [16] is Candida albicans. The experiment can be described thus: Antifungal activity against Candida albicans MTCC 3017 after 48 hrs by agar dilution method. It counts as functional. Particulars: MTCC 3017, 48 h. In a few lines: as §1
Experiment [17] deals with Candida albicans. In words: Antifungal activity against Candida albicans MTCC 3017 at 20 ug/ml after 24 hrs by disk diffusion method. Particulars: MTCC 3017, 24 h, read-out: IZ. It counts as functional.
For experiment [18], the system named is Staphylococcus aureus. In words: Antibacterial activity against Staphylococcus aureus MTCC 96 at 80 ug/ml after 24 hrs by agar dilution method. It counts as functional, organism-based.
Experiment [19] deals with Staphylococcus. The experiment can be described thus: Antibacterial activity against Staphylococcus MLS-16 MTCC 2940 at 80 ug/ml after 24 hrs by agar dilution method. It counts as functional, organism-based.
Experiment [20] deals with Mycobacterium tuberculosis. In words: Antibacterial activity against Mycobacterium tuberculosis H37Rv after 2 to 3 weeks by broth microdilution method. It counts as functional. In a few lines: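 M. tuberculosis H37Rv, first screened at a single concentration of 32 in triplicate in a microtiter plate (microplate dilution assay). Compounds active in this screen were then taken to MIC determination by broth microdilution. Compounds were dissolved in DMSO.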
On the technique in general: In broth dilution the organism is exposed to a series of concentrations in liquid medium.

With `CC(=O)NC[C@H]1CN(c2ccc(N3CCOCC3)c(F)c2)C(=O)O1` [LINEZOLID], the zone of inhibition at 20 µg/mL in the experiment on Staphylococcus [1] amounted to 18 mm; in the experiment on Micrococcus luteus [4] it was 20 mm; with Pseudomonas aeruginosa [7], 12 mm; in the experiment with Staphylococcus aureus [8] it was 28 mm; in the experiment with Bacillus subtilis [9], 10 mm. The MIC in the experiment with Staphylococcus aureus [2] was 1.5 µg/mL (≈ 4.45 µM); against Bacillus subtilis [3] it was 1.5 µg/mL (≈ 4.45 µM); in the experiment on Micrococcus luteus [5], 1 µg/mL (≈ 2.96 µM); in the experiment on Staphylococcus [6], 1.5 µg/mL (≈ 4.45 µM).

As for `O=C1O[C@@H](CNS(=O)(=O)c2ccc(F)cc2Cl)CN1c1ccc(N2CCOCC2)c(F)c1`, the result (in [10]; in the experiment with Pseudomonas aeruginosa [11]; in the experiment on Escherichia coli; in the experiment on Micrococcus luteus [12]; in the experiment on Candida albicans [13]; in the experiment on Raoultella planticola) was inactive. The MIC with Staphylococcus aureus [2] came to 20 µg/mL (≈ 41 µM); against Bacillus subtilis [3], 8 µg/mL (≈ 16.4 µM); against Staphylococcus [6], 20 µg/mL (≈ 41 µM).

For `O=C1O[C@@H](CNS(=O)(=O)c2ccc(Oc3ccccc3)cc2)CN1c1ccc(N2CCSCC2)c(F)c1`, the result (with Bacillus subtilis [14]; in [10]; with Escherichia coli; in the experiment with Micrococcus luteus [12]; in the experiment with Raoultella planticola) was inactive. Moreover, the MIC in the experiment with Staphylococcus aureus [2] came to 8 µg/mL (≈ 14.7 µM); against Pseudomonas aeruginosa [15], 20 µg/mL (≈ 36.8 µM); against Candida albicans [16], 20 µg/mL (≈ 36.8 µM); with Staphylococcus [6], 8 µg/mL (≈ 14.7 µM).

As for `O=C1O[C@@H](CNS(=O)(=O)c2ccc(C(F)(F)F)cc2)CN1c1ccc(N2CCNCC2)c(F)c1`, the result in the experiment with Escherichia coli and in the experiment on Raoultella planticola was inactive. The zone of inhibition at 20 µg/mL was determined as 15 mm in the experiment on Staphylococcus [1]; 13 mm in the experiment on Micrococcus luteus [4]; 16 mm in the experiment with Pseudomonas aeruginosa [7]; 15 mm with Candida albicans [17]; 17 mm with Staphylococcus aureus [8]; 16 mm in the experiment with Bacillus subtilis [9]. Further, the MIC in the experiment on Staphylococcus aureus [2] was found to be 6 µg/mL (≈ 11.9 µM); with Bacillus subtilis [3] it was 8 µg/mL (≈ 15.9 µM); with Micrococcus luteus [5], 8 µg/mL (≈ 15.9 µM); in the experiment with Pseudomonas aeruginosa [15] it was 8 µg/mL (≈ 15.9 µM); against Candida albicans [16], 10 µg/mL (≈ 19.9 µM); in the experiment with Staphylococcus [6], 6 µg/mL (≈ 11.9 µM).

Consider `O=C1O[C@@H](CNS(=O)(=O)c2cccc(Cl)c2)CN1c1ccc(N2CCSCC2)c(F)c1`, for which the result (in experiment [10]; in the experiment with Escherichia coli; in the experiment on Micrococcus luteus [12]; with Candida albicans [13]; in the experiment on Staphylococcus aureus [18]; with Raoultella planticola) was inactive. For the same compound, the result in the experiment on Staphylococcus [19] was inactive. In addition, the figures for the MIC with Bacillus subtilis [3] and in the experiment with Pseudomonas aeruginosa [15] were 20 µg/mL (≈ 41.2 µM) and 10 µg/mL (≈ 20.6 µM), respectively.

Take `O=C1O[C@@H](CNS(=O)(=O)c2ccc(F)cc2)CN1c1ccc(N2CCOCC2)c(F)c1`: in the experiment on Micrococcus luteus [12], the result was inactive. For the same compound, the MIC in experiment [20] is 1 µg/mL (≈ 2.21 µM); against Bacillus subtilis [3] it was 10 µg/mL (≈ 22.1 µM); against Pseudomonas aeruginosa [15] it was 10 µg/mL (≈ 22.1 µM); with Candida albicans [16], 10 µg/mL (≈ 22.1 µM); in the experiment with Staphylococcus [6], 10 µg/mL (≈ 22.1 µM).

Consider `O=C1O[C@@H](CNS(=O)(=O)c2ccc(F)cc2)CN1c1ccc(N2CCSCC2)c(F)c1`, for which the outcome (in experiment [10]; with Escherichia coli; in the experiment with Raoultella planticola) was inactive. In addition, the zone of inhibition at 20 µg/mL in the experiment with Staphylococcus [1] is 17 mm; with Micrococcus luteus [4], 14 mm; in the experiment with Pseudomonas aeruginosa [7], 17 mm; in the experiment on Candida albicans [17], 16 mm; in the experiment with Staphylococcus aureus [8], 18 mm; in the experiment with Bacillus subtilis [9], 23 mm. The MIC with Staphylococcus aureus [2] was 10 µg/mL (≈ 21.3 µM); in the experiment with Bacillus subtilis [3] it was 8 µg/mL (≈ 17 µM); with Micrococcus luteus [5] it was 10 µg/mL (≈ 21.3 µM); with Pseudomonas aeruginosa [15] it was 10 µg/mL (≈ 21.3 µM); with Candida albicans [16] it was 10 µg/mL (≈ 21.3 µM); against Staphylococcus [6], 10 µg/mL (≈ 21.3 µM).

As for `O=C1O[C@@H](CNS(=O)(=O)c2cccs2)CN1c1ccc(N2CCOCC2)c(F)c1`, the result (in experiment [10]; in the experiment on Escherichia coli; in the experiment with Raoultella planticola) was inactive. Further, the zone of inhibition at 20 µg/mL is 18 mm in the experiment with Staphylococcus [1]; 15 mm in the experiment on Micrococcus luteus [4]; 19 mm in the experiment on Pseudomonas aeruginosa [7]; 18 mm in the experiment on Candida albicans [17]; 20 mm with Staphylococcus aureus [8]; 20 mm with Bacillus subtilis [9]. The MIC against Staphylococcus aureus [2] is 4 µg/mL (≈ 9.06 µM); in the experiment on Bacillus subtilis [3], 4 µg/mL (≈ 9.06 µM); against Micrococcus luteus [5] it was 6 µg/mL (≈ 13.6 µM); with Pseudomonas aeruginosa [15], 4 µg/mL (≈ 9.06 µM); in the experiment on Candida albicans [16] it was 4 µg/mL (≈ 9.06 µM); against Staphylococcus [6] it was 4 µg/mL (≈ 9.06 µM).

Regarding `O=C1O[C@@H](CNS(=O)(=O)c2ccc(F)cc2)CN1c1ccc(N2CCNCC2)c(F)c1`, the outcome in the experiment on Escherichia coli and with Raoultella planticola was inactive. The zone of inhibition at 20 µg/mL with Staphylococcus [1] came to 17 mm; in the experiment with Micrococcus luteus [4], 14 mm; in the experiment on Pseudomonas aeruginosa [7], 18 mm; in the experiment with Candida albicans [17], 16 mm; in the experiment with Staphylococcus aureus [8], 17 mm; with Bacillus subtilis [9], 20 mm. For the same compound, the MIC against Staphylococcus aureus [2] was determined as 8 µg/mL (≈ 17.7 µM); in the experiment with Bacillus subtilis [3] it was 10 µg/mL (≈ 22.1 µM); against Micrococcus luteus [5] it was 4 µg/mL (≈ 8.84 µM); in the experiment on Pseudomonas aeruginosa [15] it was 4 µg/mL (≈ 8.84 µM); against Candida albicans [16] it was 8 µg/mL (≈ 17.7 µM); with Staphylococcus [6], 8 µg/mL (≈ 17.7 µM).

Turning to `O=C1O[C@@H](CNS(=O)(=O)c2cc(S(=O)(=O)c3ccccc3)cs2)CN1c1ccc(N2CCOCC2)c(F)c1`, the outcome (in the experiment on Bacillus subtilis [14]; in experiment [10]; in the experiment with Pseudomonas aeruginosa [11]; with Escherichia coli; in the experiment with Micrococcus luteus [12]; with Candida albicans [13]) was inactive. Besides, the outcome with Staphylococcus aureus [18], in the experiment on Raoultella planticola and with Staphylococcus [19] was inactive.

Source of the values: ChEMBL document CHEMBL2331333, “Synthesis, biological evaluation of new oxazolidino-sulfonamides as potential antimicrobial agents” (2013).
